Experimental data published in ChEMBL document CHEMBL4017500 (J Med Chem, 2017).
pIC50: −log10 of the molar value. Activity calls are given as the source filed them. No cut-off for these calls is given here.

How the values were obtained:
[1] = tested on: Escherichia coli; experiment: Inhibition of NDM1 in Escherichia coli isolate Ch8.70 assessed as potentiation of imipenem-induced antibacterial activity by measuring imipenem MIC at 100 mg/L after 18 to 20 hrs by broth microdilution assay (reference value: 16 mg/L)
[2] = Selectivity ratio of compound effect for inhibition of bacterial MBP-fused NDM1 expressed in Escherichia coli BL21(DE3) to compound effect for inhibition of human MMP12 (Phe99 to Leu271 residues) expressed in Escherichia coli
[3] = tested on: Bacteria; experiment: Binding affinity to bacterial CoCoNDM-1 expressed in Escherichia coli BL21(DE3) assessed as metal stripping at 1 to 2 equiv after 30 mins by UV-Visible spectroscopic method
Outline: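 Apo-NDM-1 at 300 μM in 50 mM HEPES, 150 mM NaCl, pH 6.8, loaded with 2 molar equiv CoCl2. […] Absorbance read 300–700 nm at 25 °C as difference spectra against buffer blank, normalized at 700 nm.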

[4] = Inhibition of bacterial MBP-fused NDM1 expressed in Escherichia coli BL21(DE3) ausing fluorocillin as substrate preincubated for 20 mins followed by substrate addition measured at 1 sec time interval for 25 mins by fluorescence assay; design: species or system Bacteria
Outline: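 NDM-1 pre-incubated 20 min with inhibitor (final 100 μM to 1 nM) in 50 mM HEPES pH 7.0 with 2 mM CHAPS. Reaction started with fluorocillin (final 87 nM, below KM), NDM-1 final 25 pM. Fluorescence read at λex/em 495/525 nm, 10 reads over ~25 min.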

[5] = tested on: Escherichia coli; experiment: Effect on growth of Escherichia coli isolate Ch8.70 at 100 mg/L after 18 to 20 hrs by broth microdilution assay
Outline: (§1)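 Mueller-Hinton broth microdilution per CLSI, triplicate. blaNDM-1 clinical isolates grown from OD600 0.1 to 0.224 (~1–2 × 10^8 CFU/mL), diluted 3 μL into 4997 μL MH, and 100 μL added to 100 μL of compound (100 mg/L) alone. Incubated 37 °C for 18–20 h, then scored for growth.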

[6] = tested on: Escherichia coli; experiment: Effect on growth of Escherichia coli isolate Ah8.74 at 100 mg/L after 18 to 20 hrs by broth microdilution assay; outline: as §1
[7] = target: Histone deacetylase 1 (Homo sapiens) (UniProt Q13547); experiment: Inhibition of full length human C-terminal FLAG/His-tagged HDAC1 expressed in baculovirus infected sf9 cells at 50 to 100 uM using HDAC substrate 3 preincubated for 5 mins followed by substrate addition measured after 30 mins by fluorescence assay
Sequence of Histone deacetylase 1 (Homo sapiens) (Q13547 whole entry): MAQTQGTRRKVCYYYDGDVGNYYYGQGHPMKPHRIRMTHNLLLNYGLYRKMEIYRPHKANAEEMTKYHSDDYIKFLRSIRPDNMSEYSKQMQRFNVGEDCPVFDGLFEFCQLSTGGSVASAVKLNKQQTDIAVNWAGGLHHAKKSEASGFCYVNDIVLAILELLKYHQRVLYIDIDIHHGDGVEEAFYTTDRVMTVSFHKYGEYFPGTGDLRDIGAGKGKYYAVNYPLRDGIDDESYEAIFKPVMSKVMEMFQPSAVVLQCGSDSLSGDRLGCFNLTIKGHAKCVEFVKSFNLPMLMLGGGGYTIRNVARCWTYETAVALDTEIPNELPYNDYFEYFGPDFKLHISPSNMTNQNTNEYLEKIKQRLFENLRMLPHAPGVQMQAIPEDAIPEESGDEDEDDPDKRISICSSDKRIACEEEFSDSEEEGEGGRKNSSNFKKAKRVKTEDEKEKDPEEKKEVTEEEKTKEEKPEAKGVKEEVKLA
Outline: (§2)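 Inhibitor pre-incubated 5 min, then HDAC substrate 3 (20 μM) added, 30 min at 37 °C. Developer added for 15 min at room temperature; fluorescence read at ex/em 360/460 nm. Activity relative to no-inhibitor wells, with 200 μM SAHA as 0%. Run in triplicate.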

[8] = target: T1, Protein deacetylase HDAC6 (Homo sapiens) (UniProt Q9UBN7); experiment: Inhibition of full length human N-terminal GST-tagged HDAC6 expressed in baculovirus infected sf9 cells at 10 uM using HDAC substrate 3 preincubated for 5 mins followed by substrate addition measured after 30 mins by fluorescence assay; outline: as §2
T1 sequence (whole entry): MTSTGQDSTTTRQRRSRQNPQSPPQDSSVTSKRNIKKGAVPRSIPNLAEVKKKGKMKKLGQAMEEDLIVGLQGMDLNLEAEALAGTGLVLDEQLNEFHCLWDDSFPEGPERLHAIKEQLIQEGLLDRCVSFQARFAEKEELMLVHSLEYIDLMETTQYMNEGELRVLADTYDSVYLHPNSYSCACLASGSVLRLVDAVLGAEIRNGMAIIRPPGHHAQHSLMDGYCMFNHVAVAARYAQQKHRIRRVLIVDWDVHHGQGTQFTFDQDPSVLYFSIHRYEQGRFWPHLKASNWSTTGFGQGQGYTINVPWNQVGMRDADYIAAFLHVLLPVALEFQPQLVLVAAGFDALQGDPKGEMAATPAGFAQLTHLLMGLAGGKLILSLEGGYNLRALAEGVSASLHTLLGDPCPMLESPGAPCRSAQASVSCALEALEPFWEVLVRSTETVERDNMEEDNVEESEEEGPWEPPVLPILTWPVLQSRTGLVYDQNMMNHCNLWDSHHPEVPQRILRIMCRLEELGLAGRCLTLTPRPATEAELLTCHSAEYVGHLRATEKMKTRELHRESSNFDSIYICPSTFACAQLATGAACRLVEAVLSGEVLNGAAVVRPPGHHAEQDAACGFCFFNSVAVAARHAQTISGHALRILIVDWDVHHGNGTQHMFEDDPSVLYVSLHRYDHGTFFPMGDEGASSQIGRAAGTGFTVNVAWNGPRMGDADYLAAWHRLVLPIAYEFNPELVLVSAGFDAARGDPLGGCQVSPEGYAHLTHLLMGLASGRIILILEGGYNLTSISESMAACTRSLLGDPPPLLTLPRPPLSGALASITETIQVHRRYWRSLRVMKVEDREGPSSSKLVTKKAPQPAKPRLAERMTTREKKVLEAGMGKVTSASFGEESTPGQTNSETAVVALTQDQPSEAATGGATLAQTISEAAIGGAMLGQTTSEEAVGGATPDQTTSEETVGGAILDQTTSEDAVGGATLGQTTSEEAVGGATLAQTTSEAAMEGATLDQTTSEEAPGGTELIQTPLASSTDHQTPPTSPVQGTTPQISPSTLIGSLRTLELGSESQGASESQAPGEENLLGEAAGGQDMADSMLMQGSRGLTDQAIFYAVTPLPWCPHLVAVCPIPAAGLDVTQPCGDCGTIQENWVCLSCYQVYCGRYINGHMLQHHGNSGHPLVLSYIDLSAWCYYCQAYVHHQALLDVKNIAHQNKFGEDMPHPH

[9] = tested on: Klebsiella pneumoniae; experiment: Effect on growth of Klebsiella pneumoniae isolate Pd1.54 at 100 mg/L after 18 to 20 hrs by broth microdilution assay; outline: as §1
[10] = tested on: Escherichia coli; experiment: Effect on growth of Escherichia coli isolate Ch8.68 at 100 mg/L after 18 to 20 hrs by broth microdilution assay; outline: as §1
[11] = tested on: Escherichia coli; experiment: Inhibition of NDM1 in Escherichia coli isolate Ch8.68 assessed as potentiation of imipenem-induced antibacterial activity by measuring imipenem MIC at 100 mg/L after 18 to 20 hrs by broth microdilution assay (reference value: 16 mg/L)
[12] = Fluorescence quenching activity assessed as reduction in tryptophan fluorescence up to 32 uM after 30 mins by luminescence spectrometric method; design: scale not given: the % may be the effect or the level left
Outline: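 NDM-1 (2 μM final) in 50 mM HEPES pH 7.5 with compound at 4–32 μM for 30 min. Excitation 280 nm, emission scanned 300–400 nm, intensity taken at 348 nm. Scaled with buffer as 0% and inhibitor-free enzyme as 100%. Free L-tryptophan (2 μM) run as control.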

[13] = target: Metallo-beta-lactamase type 2 (Klebsiella pneumoniae) (UniProt C7C422); experiment: Inhibition of NDM1 in Klebsiella pneumoniae isolate Cm1.63 assessed as potentiation of imipenem-induced antibacterial activity by measuring imipenem MIC at 100 mg/L after 18 to 20 hrs by broth microdilution assay (reference value: 8 mg/L)
Sequence of Metallo-beta-lactamase type 2 (Klebsiella pneumoniae) (C7C422 whole entry): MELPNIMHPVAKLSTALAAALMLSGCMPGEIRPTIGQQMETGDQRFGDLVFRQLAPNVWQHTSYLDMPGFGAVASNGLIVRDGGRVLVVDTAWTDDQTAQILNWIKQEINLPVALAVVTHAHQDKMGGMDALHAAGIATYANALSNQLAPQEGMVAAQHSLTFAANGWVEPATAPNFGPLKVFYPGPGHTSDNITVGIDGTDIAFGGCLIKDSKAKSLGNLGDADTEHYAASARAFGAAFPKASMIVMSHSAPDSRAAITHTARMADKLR

Nc1cccc(-c2cc(C(=O)O)nc(C(=O)O)c2)c1
MIC [1]: 0.5 µg/mL
Selectivity ratio [2]: 100 to 1000
Activity [3]: Active
pIC50 [4]: 7.10
Activity [5]: Non-Toxic
Activity [6]: Non-Toxic
inhibition [7]: < 50%
inhibition [8]: inactive
Activity [9]: Non-Toxic
Activity [10]: Non-Toxic
MIC [11]: 1 µg/mL
Activity [12]: 50%
MIC [13]: 1 µg/mL
